Data published in ChEMBL document CHEMBL4390648, “Chemical synthesis, crystal structure, versatile evaluation of their biological activities and molecular simulations of novel pyrithiobac derivatives” (Eur J Med Chem, 2019).
Converted amounts (≈) assume the structure as drawn. The source made the active and inactive calls. The rule behind the calls is not given here.

Experiments:
Sclerotinia sclerotiorum = experiment: Antifungal activity against Sclerotinia sclerotiorum assessed as reduction in growth at 50 mg/l by mycelium growth rate method relative to control; format: functional
Procedure, shortened: (§1)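 Mycelium growth rate method against S. sclerotiorum, P. capsici, P. piricola, R. cerealis, W. anthracnose and R. bakanae. Each compound tested at 50 mg/L, with chlorothalonil and PTB as controls. Relative inhibitory ratio (%) calculated from mycelial growth.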

Arabidopsis thaliana [1] = experiment: Inhibition of Arabidopsis thaliana AHAS catalytic subunit using pyruvate as substrate at 10 uM measured after 30 mins by colorimetric method relative to control
Procedure, shortened: (§2)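 Colorimetric assay in 50 mM potassium phosphate pH 7.0 with 50 mM pyruvate, 1 mM thiamine diphosphate, 10 mM MgCl2 and 10 μM FAD. Incubated 30 min at 37 °C for plant AHAS and 30 °C for fungal AHAS. Acetolactate formed was then quantified.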

Candida albicans [2] = experiment: Inhibition of Candida albicans AHAS catalytic subunit at 10 uM using pyruvate as substrate measured after 30 mins by colorimetric method relative to control; procedure, shortened: as §2
Phytophthora capsici = experiment: Antifungal activity against Phytophthora capsici assessed as reduction in growth at 50 mg/l by mycelium growth rate method relative to control; format: functional; procedure, shortened: as §1
[3] = tested on: Severe acute respiratory syndrome-related coronavirus; experiment: Inhibition of SARS coronavirus M protease using AVLQSGFRKK as substrate at 20 uM by FRET assay relative to control
Procedure, shortened: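 Purified SARS-CoV Mpro assayed by FRET. Protein, compound and substrate were preheated at 37 °C and oscillated. Fluorescence (ex 320/em 405 nm) was read every 5 s for 200 reads.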

[4] = tested on: Brassica rapa subsp. oleifera; experiment: Herbicidal activity against Brassica campestris L assessed as inhibition of rape root growth at 10 mg/l root growth incubated for 48 hrs relative to control; format: functional
Procedure, shortened: (§3)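 Rape seeds soaked in distilled water for 4 h, then placed on filter paper wetted with inhibitor solution, 15 seeds per 6-cm dish. Germinated in the dark at 28 °C for 48 h. Mean length of 10 roots per plate measured.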

Tobacco mosaic virus [5] = experiment: Antiviral activity against Tobacco mosaic virus inoculated in Nicotiana tabacum leaves assessed as passivation by measuring local lesion numbers at 100 mg/l pre-incubated with virus for 30 mins followed by inoculation and measured up to 4 days; format: functional
Procedure, shortened: (§4)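 Passivation assay: TMV mixed with an equal volume of compound solution for 30 min, then rubbed onto the left half of N. tabacum L. leaves. The right half received virus mixed with solvent as control. Local lesions counted 3–4 days after inoculation. Compounds tested at 500 or 100 mg/L.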

Tobacco mosaic virus [6] = experiment: Antiviral activity against Tobacco mosaic virus inoculated in Nicotiana tabacum leaves assessed as passivation by measuring local lesion numbers at 500 mg/l pre-incubated with virus for 30 mins followed by inoculation and measured up to 4 days; format: functional; procedure, shortened: as §4
Candida albicans [7] = experiment: Antifungal activity against Candida albicans SC5314 grown in RPMI 1640 medium incubated for 24 hrs by microdilution method; format: functional; settings: SC5314, 24 h
Procedure, shortened: (§5)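 C. albicans standard strain SC5314 and clinical isolates g5 and 17# tested by broth microdilution in YNB or RPMI 1640 medium. Plates incubated at 35 °C for up to 72 h, with visual readings taken at 24 h. MIC taken as the lowest concentration preventing visible growth.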

Mythimna separata = experiment: Insecticidal activity against Mythimna separata assessed as larval mortality at 600 mg/l by leaf-dip method; format: functional
Arabidopsis thaliana [8] = experiment: Inhibition of Arabidopsis thaliana AHAS catalytic subunit using pyruvate as substrate at 100 uM measured after 30 mins by colorimetric method relative to control; procedure, shortened: as §2
Candida albicans [9] = experiment: Antifungal activity against Candida albicans isolate 17 grown in YNB medium incubated for 24 hrs by microdilution method; format: functional; settings: isolate 17, 24 h; procedure, shortened: as §5
Candida albicans [10] = experiment: Antifungal activity against Candida albicans isolate g5 grown in RPMI 1640 medium incubated for 24 hrs by microdilution method; format: functional; settings: isolate g5, 24 h; procedure, shortened: as §5
Colletotrichum = experiment: Antifungal activity against Colletotrichum (W. anthracnose) assessed as reduction in growth at 50 mg/l by mycelium growth rate method relative to control; format: functional; procedure, shortened: as §1
Candida albicans [11] = experiment: Antifungal activity against Candida albicans SC5314 grown in YNB medium incubated for 24 hrs by microdilution method; format: functional; settings: SC5314, 24 h; procedure, shortened: as §5
[12] = tested on: Brassica rapa subsp. oleifera; experiment: Herbicidal activity against Brassica campestris L assessed as inhibition of rape root growth at 100 mg/l root growth incubated for 48 hrs relative to control; format: functional; procedure, shortened: as §3
Fusarium fujikuroi = experiment: Antifungal activity against Gibberella fujikuroi assessed as reduction in growth at 50 mg/l by mycelium growth rate method relative to control; format: functional; procedure, shortened: as §1
Candida albicans [13] = experiment: Inhibition of Candida albicans AHAS catalytic subunit at 100 uM using pyruvate as substrate measured after 30 mins by colorimetric method relative to control; procedure, shortened: as §2
Candida albicans [14] = experiment: Antifungal activity against Candida albicans isolate g5 grown in YNB medium incubated for 24 hrs by microdilution method; format: functional; settings: isolate g5, 24 h; procedure, shortened: as §5
Candida albicans [15] = experiment: Antifungal activity against Candida albicans isolate 17 grown in RPMI 1640 medium incubated for 24 hrs by microdilution method; format: functional; settings: isolate 17, 24 h; procedure, shortened: as §5
Ceratobasidium cereale = experiment: Antifungal activity against Rhizoctonia cerealis assessed as reduction in growth at 50 mg/l by mycelium growth rate method relative to control; format: functional; procedure, shortened: as §1
[16] = tested on: Botryosphaeria berengeriana; experiment: Antifungal activity against Physalospora pyricola assessed as reduction in growth at 50 mg/l by mycelium growth rate method relative to control; format: functional; procedure, shortened: as §1

| SMILES | inhibition at 50 µg/mL (Sclerotinia sclerotiorum) | inhibition (Arabidopsis thaliana [1]) | inhibition (Candida albicans [2]) | inhibition at 50 µg/mL (Phytophthora capsici) | inhibition [3] | inhibition (INH) [4] | inhibition at 500 µg/mL (Tobacco mosaic virus [6]) | MIC (Candida albicans [7]) | mortality at 600 µg/mL (Mythimna separata) | inhibition (Arabidopsis thaliana [8]) | MIC (Candida albicans [9]) | MIC (Candida albicans [10]) | inhibition at 50 µg/mL (Colletotrichum) | MIC (Candida albicans [11]) | inhibition (INH) [12] | inhibition at 50 µg/mL (Fusarium fujikuroi) | inhibition (Candida albicans [13]) | MIC (Candida albicans [14]) | MIC (Candida albicans [15]) | inhibition at 50 µg/mL (Ceratobasidium cereale) | further results |
| --- | --- | --- | --- | --- | --- | --- | --- | --- | --- | --- | --- | --- | --- | --- | --- | --- | --- | --- | --- | --- | --- |
| COc1nc(OC)nc(Sc2ccc(C(=O)O)cc2Cl)n1 | 69.4% | 12.6% | 25.6% | 58.3% | 25.5% | 0% | 0% | > 100 µg/mL | 20% | 15.3% | 25 µg/mL (≈ 76.3 µM) | > 100 µg/mL | 16.7% | 100 µg/mL (≈ 305 µM) | 58.2% | 27.3% | 73% | 100 µg/mL (≈ 305 µM) | > 100 µg/mL | 59.5% | inhibition (Tobacco mosaic virus [5]): inactive; inhibition at 50 µg/mL [16]: 42.2% |
| COc1nc(OC)nc(Sc2ccc(Cl)cc2C(=O)O)n1 | 61.1% | 5.5% | 39.3% | 8.3% | 24.2% | 0% | 0% | > 100 µg/mL | 40% | 59.6% | > 100 µg/mL | > 100 µg/mL | 16.7% | > 100 µg/mL | 24.2% | 0% | 68.8% | > 100 µg/mL | > 100 µg/mL | 52.4% | inhibition (Tobacco mosaic virus [5]): inactive; inhibition at 50 µg/mL [16]: 40.6% |
| COc1nc(OC)nc(Sc2ccc(C#N)cc2Cl)n1 | 36.1% | 43.2% | 65.4% | 8.3% | 12.8% | 28.4% | 29.6% | > 100 µg/mL | 30% | 89.6% | > 100 µg/mL | > 100 µg/mL | 33.3% | > 100 µg/mL | 60.3% | 42.4% | 73.6% | > 100 µg/mL | > 100 µg/mL | 54.8% | inhibition (Tobacco mosaic virus [5]): inactive; inhibition at 50 µg/mL [16]: 60.9% |
| COc1nc(OC)nc(Sc2cccc(Br)c2C#N)n1 | 13.9% | 40.3% | 34.8% | 25% | 96.3% | 0% | 0% | > 100 µg/mL | 75% | 74.7% | 6.25 µg/mL (≈ 17.7 µM) | > 100 µg/mL | 47.6% | 12.5 µg/mL (≈ 35.4 µM) | 14.3% | 21.2% | 71.1% | 12.5 µg/mL (≈ 35.4 µM) | > 100 µg/mL | 31% | inhibition (Tobacco mosaic virus [5]): inactive; inhibition at 50 µg/mL [16]: 73.4% |
| COc1cc(OC)nc(Sc2cc(C(F)(F)F)ccc2C#N)n1 | 11.1% | 18% | 7.9% | 66.7% | 29.9% | 12.3% | 35.8% | > 100 µg/mL | 65% | 91.6% | > 100 µg/mL | > 100 µg/mL | 26.2% | > 100 µg/mL | 66.1% | 45.5% | 26.1% | > 100 µg/mL | > 100 µg/mL | 70.2% | inhibition (Tobacco mosaic virus [5]): inactive; inhibition at 50 µg/mL [16]: 28.1% |
| COc1nc(OC)nc(Sc2ccc(C(=O)O)cc2Br)n1 | 77.8% | 22.4% | 50.1% | 41.7% | 25% | 0% | 21.4% | > 100 µg/mL | 10% | 30% | > 100 µg/mL | > 100 µg/mL | 35.7% | > 100 µg/mL | 34.3% | 57.6% | 92.4% | > 100 µg/mL | > 100 µg/mL | 58.3% | inhibition (Tobacco mosaic virus [5]): inactive; inhibition at 50 µg/mL [16]: 46.9% |
| COc1nc(OC)nc(Sc2ccc(C(=O)O)cc2F)n1 | 61.1% | 13.8% | 52.3% | 16.7% | 89.5% | 0% | 0% | > 100 µg/mL | 30% | 18.7% | 3.12 µg/mL (≈ 10 µM) | > 100 µg/mL | 19% | > 100 µg/mL | 27.6% | 6.1% | 94.9% | > 100 µg/mL | > 100 µg/mL | 57.1% | inhibition (Tobacco mosaic virus [5]): inactive; inhibition at 50 µg/mL [16]: 53.1% |
| COc1nc(OC)nc(Sc2cccc(F)c2C#N)n1 | 63.9% | 34.5% | 46.3% | 33.3% | 90.8% | 2.2% | 0% | 100 µg/mL (≈ 342 µM) | 20% | 86.5% | 3.12 µg/mL (≈ 10.7 µM) | 100 µg/mL (≈ 342 µM) | 42.9% | 6.25 µg/mL (≈ 21.4 µM) | 26.2% | 24.2% | 70.4% | 12.5 µg/mL (≈ 42.8 µM) | 100 µg/mL (≈ 342 µM) | 52.4% | inhibition (Tobacco mosaic virus [5]): inactive; inhibition at 50 µg/mL [16]: 45.3% |
| COc1nc(OC)nc(Sc2ccc(C(=O)O)c(C(F)(F)F)c2)n1 | 75% | 21.8% | 8.6% | 8.3% | 22.2% | 4% | 42.3% | > 100 µg/mL | 80% | 75.5% | > 100 µg/mL | > 100 µg/mL | 16.7% | > 100 µg/mL | 16.5% | 36.4% | 21.2% | > 100 µg/mL | > 100 µg/mL | 38.1% | inhibition at 100 µg/mL (Tobacco mosaic virus [5]): 6.2%; inhibition at 50 µg/mL [16]: 43.8% |
| COc1nc(OC)nc(Sc2ccc(Br)cc2C(=O)O)n1 | 66.7% | 12% | 59.3% | 33.3% | 48.8% | 5.2% | 0% | > 100 µg/mL | 45% | 19% | > 100 µg/mL | > 100 µg/mL | 23.8% | > 100 µg/mL | 55.1% | 6.1% | 96.7% | > 100 µg/mL | > 100 µg/mL | 58.3% | inhibition (Tobacco mosaic virus [5]): inactive; inhibition at 50 µg/mL [16]: 59.4% |
